Laboratory results taken from ChEMBL document CHEMBL3526151, “Reversible disulfide formation of the glutamate carboxypeptidase II inhibitor E2072 results in prolonged systemic exposures in vivo” (Drug Metab Dispos, 2012).

Tests used:
[1] = Cmax in Sprague-Dawley rat sciatic nerve at 10 mg/kg, po administered as single dose measured per gm of tissue by LC-MS/MS analysis; format: ADME, organism-based; design: dose 10 mg/kg, route oral
Outline: (§1)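 Male Sprague-Dawley rats were dosed orally with 10 mg/kg/day, either once or daily for 5 days; n = 4 per group. Blood was taken by cardiac puncture and liver, kidney, brain and sciatic nerve were collected at 0–8 h post-dose. Tissues were homogenized in PBS containing NEM at equal volume per gram. NEM-derivatized analyte was extracted with methanol and quantified by LC-MS/MS (1–5000 ng/ml). Cmax is the observed value.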

[2] = Phase 1 metabolic stability in rat liver microsomes assessed as compound remaining at 10 uM measured for 1 hr by LC-MS/MS analysis in absence of cofactors; format: ADME; conditions: read-out: Stability
Outline: (§2)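 Cofactor-free controls were run for each microsomal incubation: 0.5 mg/ml liver microsomes with 10 µM compound, omitting cofactors, so that cofactor-independent degradation could be measured. Samples were taken up to 1 h, quenched with acetonitrile containing internal standard, and the percent remaining was determined by LC-MS/MS.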

[3] = Clearance in Sprague-Dawley rat at 0.1 mg/kg, iv administered as bolus injection measured under fasted conditions by LC-MS/MS analysis; format: ADME, organism-based; design: dose 0.1 mg/kg, route intravenous; conditions: in vivo
Outline: (§3)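 Male Sprague-Dawley rats (280–330 g), jugular vein cannulated, fasted overnight until 4 h post-dose. Single tail-vein bolus of 0.1, 1, 10 or 30 mg/kg in 50 mM HEPES buffered saline, pH 7.4. Blood drawn 0–24 h into heparin tubes containing NEM. Plasma quantified by LC-MS/MS after NEM derivatization. Noncompartmental analysis: AUClast by linear trapezoidal rule, Cl = dose/AUC0-∞. Mean ± S.D., n = 4–9.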

[4] = Cmax in Sprague-Dawley rat sciatic nerve at 10 mg/kg/day, po administered measured per gm of tissue for 5 days by LC-MS/MS analysis; format: ADME, organism-based; design: dose 10 mg/kg/day, route oral; outline: as §1
Rattus norvegicus = assay: Analgesic activity in Sprague-Dawley rat chronic constriction injury model assessed as change in paw withdrawal latency at 10 mg/kg/day, po measured 7 days after drug treatment cessation (reference value: -2.68 +/-0.43 s); format: functional
[5] = Elimination half life in cynomolgus monkey at 5 mg/kg, iv administered as bolus injection by LC-MS/MS analysis; format: ADME, organism-based, Macaca fascicularis; design: dose 5 mg/kg, route intravenous; conditions: in vivo, read-out: beta t1/2 (converted)
Outline: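 Cynomolgus monkeys (n = 3) received a nominal 5 mg/kg dose in 50 mM HEPES, TCEP-treated to prevent disulfide formation. Dosing was either an IV bolus via cephalic or saphenous vein or oral. Arterial cannula blood was collected into NEM-containing heparinized tubes for up to 9 days and analyzed by LC-MS/MS. Noncompartmental analysis gave t1/2 = 0.693/λz and F% = dose-normalized mean AUCinf p.o./i.v. ×100.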

[6] = Phase 1 metabolic stability in rat liver microsomes assessed as compound remaining at 10 uM measured for 1 hr by LC-MS/MS analysis; format: ADME; conditions: read-out: Stability
Outline: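 Liver microsomes (0.5 mg/ml) were incubated with 10 µM compound (final) in 100 mM potassium phosphate, pH 7.4. An NADPH-regenerating system was present: 1.3 mM NADPH, 3.3 mM glucose 6-phosphate, 3.3 mM MgCl2, 0.4 U/ml G6PDH and 50 µM sodium citrate. Runs were in duplicate, with samples taken up to 1 h and quenched with acetonitrile containing internal standard. Loss of compound was followed by LC-MS/MS.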

[7] = Tmax in Sprague-Dawley rat at 30 mg/kg, po administered via gavage measured under fasted conditions by LC-MS/MS analysis; format: ADME, organism-based; design: dose 30 mg/kg, route oral; conditions: in vivo
Outline: (§4)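 Jugular-cannulated male Sprague-Dawley rats, 280–330 g, fasted overnight to 4 h post-dose. Single dose in 50 mM HEPES-buffered saline pH 7.4, by oral gavage or as tail-vein i.v. bolus. Blood into heparin/NEM tubes at 0–24 h. Plasma measured by LC-MS/MS; noncompartmental analysis; Tmax observed; Vd = dose/(AUCinf·λz).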

[8] = AUC(0 to last) in Sprague-Dawley rat at 10 mg/kg, po administered via gavage measured under fed conditions by LC-MS/MS analysis; format: ADME, organism-based; design: time 0 - last, dose 10 mg/kg, route oral; conditions: plasma
Outline: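 Nonfasted male Sprague-Dawley rats given a single 10 mg/kg oral dose in 50 mM HEPES buffered saline, pH 7.4. Plasma collected 0.25–24 h into heparin/NEM tubes and assayed by LC-MS/MS. Noncompartmental parameters derived, including Cl/F and Vd/F. Mean ± S.D., n = 6–9.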

[9] = Tmax in Sprague-Dawley rat at 0.1 mg/kg, po administered via gavage measured under fasted conditions by LC-MS/MS analysis; format: ADME, organism-based; design: dose 0.1 mg/kg, route oral; conditions: in vivo; outline: as §4
[10] = Clearance in Sprague-Dawley rat at 30 mg/kg, iv administered as bolus injection measured under fasted conditions by LC-MS/MS analysis; format: ADME, organism-based; design: dose 30 mg/kg, route intravenous; conditions: in vivo; outline: as §3
[11] = Phase 1 metabolic stability in mouse liver microsomes assessed as compound remaining at 10 uM measured for 1 hr by LC-MS/MS analysis in absence of cofactors; format: ADME; conditions: read-out: Stability; outline: as §2
[12] = Metabolic stability in Sprague-Dawley rat plasma assessed as compound remaining at 10 uM after 1 hr by LC-MS/MS analysis; format: ADME, cell-free; conditions: read-out: Stability
Outline: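 Compound at 5 and 10 µM was incubated at 37°C in Sprague-Dawley rat or cynomolgus monkey plasma. Aliquots taken at 0, 30 and 60 min were quenched with acetonitrile and analyzed by LC-MS/MS. Percent remaining = analyte/internal-standard area ratio at time t divided by that at time 0.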

[13] = Tmax in cynomolgus monkey at 5 mg/kg, po by LC-MS/MS analysis; format: ADME, organism-based, Macaca fascicularis; design: dose 5 mg/kg, route oral; conditions: in vivo
Outline: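 Cynomolgus monkeys (n=3) dosed at 5 mg/kg nominal, TCEP-treated 50 mM HEPES solution, either as i.v. bolus (cephalic or saphenous vein) or orally. Arterial cannula blood into heparin/NEM tubes for up to 9 days. Plasma parent and homodisulfide measured by LC-MS/MS; Tmax observed.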

O=C(O)c1cccc(-c2cccc(CCS)c2C(=O)O)c1
Cmax [1]: 203 ng/g
remaining at 1 h, 10 µM [2]: > 90%
clearance [3]: 1 mL/min/kg
Cmax [4]: 165 ng/g
Time (Rattus norvegicus): -1.53 s
half-life [5]: 23 h
remaining at 1 h, 10 µM [6]: > 90%
Tmax [7]: 1.43 h
AUC(0-t) [8]: 32200 ng·h/mL
Tmax [9]: 0.83 h
clearance [10]: 3 mL/min/kg
remaining at 1 h, 10 µM [11]: > 90%
remaining at 1 h, 10 µM [12]: 64.5%
Tmax [13]: 0.42 h
